This note sets out measurements from PubChem BioAssay.

Active and inactive are the calls of the source.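 The calls were made as follows, unless noted: active = fluorescence slope after compound addition differing from the mean of all screened samples at 99.7% confidence, in either direction; inactive = the rest.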

Assay [1] is described as follows: inhibitors of TNFa-induced NFkB p65 translocation, primary screen, imaging, HUVEC, MLSMR starter and 10KST1 sets (AID 438;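 active = inhibition above 20% together with a positive visual image hit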;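 also: compound added about 3h40 before a 20 min TNFalpha stimulation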;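 as to inhibition: signal is the nuclear over cytoplasmic p65 intensity ratio per well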). Particulars: HUVEC TNFa-induced p65 nuclear translocation; cell count: measured here: nuclei count (cytotoxicity indicator), at 2.08 µM; inhibition: at 2 µM, stronger effect = higher value, 0% TNFa-plus-vehicle, 100% no-TNFa wells.
A short description of assay [2]: endothelial E-selectin expression blockers – imaging, HUVEC, immunofluorescence, MLSMR starter and 10KST1 sets, primary screen (AID 487;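 active = visually confirmed hit in the image check and inhibition above 20%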;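 as to inhibition: signal is fraction of cell area covered by stained E-selectin grains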;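 as to nuclei count: 100% = median nuclei count of all wells on the same plate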). Conditions: HUVEC TNFalpha-induced E-selectin immunofluorescence imaging, at 2 µM; inhibition: stronger effect = higher value; nuclei count: measured here: cell number, toxicity.
Assay [3] in a line: Primary imaging screen for DUSP6 inhibitors that restore phospho-Erk in transfected HeLa cells, chemical complementation (AID 609;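 active = compounds giving at least 50% inhibition in the cell-based MKP-3 phosphatase rescue imaging test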;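 as to inhibition: phospho-Erk level distribution per well compared with pooled transfected vehicle control wells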). Particulars: HeLa MKP-3 transfected, phospho-Erk imaging KS statistic, at 10 µM, cells stimulated with TPA for 15 min.
Assay [4] has as its target Dual specificity protein phosphatase 6 (Homo sapiens) (UniProt Q16828). Described as above. Particulars: HeLa MKP-3 transfected, phospho-Erk imaging KS statistic; at 10 µM; stronger effect = higher value; cells stimulated with TPA for 15 min.
The target of assay [5] is Voltage-gated potassium channel subunit beta-2 (Rattus norvegicus) (UniProt P62483). Put plainly: inhibitors of rat Kvbeta2 reductase activity – biochemical, NADPH fluorescence, primary screen (AID 622;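 active = fluorescence slope higher than the sample average by over 3 SD, cut at about -0.22 in these data, passing the limit was not always enough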;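 also: slope of raw intensity against log time taken from 70 to 1610 s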). Particulars: recombinant KvBeta, 4-cyanobenzaldehyde reduction, at 10 µM, stronger effect = higher value.
Chain of Voltage-gated potassium channel subunit beta-2 (Rattus norvegicus) (P62483 whole entry, looked up): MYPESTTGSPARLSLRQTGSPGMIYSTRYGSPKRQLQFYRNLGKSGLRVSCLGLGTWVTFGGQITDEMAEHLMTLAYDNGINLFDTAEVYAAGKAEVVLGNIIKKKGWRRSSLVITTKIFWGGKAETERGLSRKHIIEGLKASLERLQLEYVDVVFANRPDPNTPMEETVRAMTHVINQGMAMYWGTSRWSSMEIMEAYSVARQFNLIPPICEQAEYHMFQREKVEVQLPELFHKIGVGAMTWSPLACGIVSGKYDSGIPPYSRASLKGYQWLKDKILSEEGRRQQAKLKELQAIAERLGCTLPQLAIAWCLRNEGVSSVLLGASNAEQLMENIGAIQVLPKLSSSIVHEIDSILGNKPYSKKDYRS
For assay [6] the target is unchanged. Description: enhancers of rat Kvbeta2 NADPH turnover – biochemical, NADPH fluorescence, primary screen (AID 623;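 active = NADPH fluorescence slope more negative than the mean of all samples by about 3 SD, 99.7% confidence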;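 also: fluorescence intensity change per second fitted from 20 to 320 s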). Particulars: Recombinant KvBeta, NADPH fluorescence decrease slope, 10 min; at 10 µM; stronger effect = lower value.
Assay [7] has as its target Alpha-2C adrenergic receptor (Homo sapiens) (UniProt P18825). Put plainly: compounds altering alpha2C-coupled GIRK flux – cell-based, HEK293 alpha2C/GIRK1/2, thallium flux, primary screen (AID 624).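 Also: slope of fluorescence ratio to pre-addition baseline per second over 15 to 24 s.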 Conditions: thallium flux BTC fluorescence, at 10 µM, actives lie on both sides.
Assay [8] is described as follows: inhibitors of larval lipid processing in zebrafish, primary screen, whole organism, PED6 fluorescence, gall bladder and intestine (AID 686;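 active = a full or partial loss of lipid-probe fluorescence in the fish gall bladder, intestine or both, judged by eye; inactive = no fluorescence loss, or compound toxic to the fish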;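 also: signal comes from phospholipase A2 cleavage of quenched PED6 carried via bile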). Conditions: Zebrafish larvae PED6 lipid processing, fluorescence scoring; screened at 20 µM (by protocol). The gist of the method: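 Doses: 20 µM single dose. Test system: live zebrafish larvae aged 5-7 days, whole organism. Quantity: five larvae per well. Measured by: By-eye fluorescence microscopy. Reagent: ingested quenched lipid PED6 at 100 nM. Read-out: visual per-well fluorescence inhibition score. Times: overnight exposure of larvae to compound plus PED6.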

Assay [9] is described as follows: loss of swimming-algae plug formation – whole organism, Chlamydomonas reinhardtii, WT vs cilia-less mutant, absorbance, 96-well, primary screen (AID 463189;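 active = inhibition at or above 50% relative to wild type and mutant plate controls; inactive = inhibition below 50%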;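 also: 0% = wild type cc124 cells in DMSO and 100% = ciliumless bld1 mutant cells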). Particulars: Chlamydomonas reinhardtii gravitaxis, OD600 absorbance, 2 days; at 10 µM; stronger effect = higher value.
[10] abbreviates: measured here: cell density z-score.
The mark [11] stands for this setting: measured here: nuclear c-Myc green intensity z-score.
The mark [12] stands for this setting: measured here: nuclear pErk red intensity z-score, stronger effect = higher value.

Chain of Alpha-2C adrenergic receptor (Homo sapiens) (P18825 whole entry, looked up): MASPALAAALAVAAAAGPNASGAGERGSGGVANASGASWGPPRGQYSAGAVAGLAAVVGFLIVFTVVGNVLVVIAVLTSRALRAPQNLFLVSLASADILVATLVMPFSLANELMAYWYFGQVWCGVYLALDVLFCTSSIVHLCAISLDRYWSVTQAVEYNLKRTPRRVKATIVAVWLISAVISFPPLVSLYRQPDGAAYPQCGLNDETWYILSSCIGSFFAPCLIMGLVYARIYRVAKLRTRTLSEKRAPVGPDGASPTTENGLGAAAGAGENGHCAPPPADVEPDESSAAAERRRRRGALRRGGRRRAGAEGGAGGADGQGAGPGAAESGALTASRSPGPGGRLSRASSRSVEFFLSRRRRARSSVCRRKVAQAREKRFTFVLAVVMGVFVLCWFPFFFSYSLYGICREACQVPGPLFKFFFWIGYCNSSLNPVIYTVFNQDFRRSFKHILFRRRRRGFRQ
Chain of Dual specificity protein phosphatase 6 (Homo sapiens) (Q16828 whole entry, looked up): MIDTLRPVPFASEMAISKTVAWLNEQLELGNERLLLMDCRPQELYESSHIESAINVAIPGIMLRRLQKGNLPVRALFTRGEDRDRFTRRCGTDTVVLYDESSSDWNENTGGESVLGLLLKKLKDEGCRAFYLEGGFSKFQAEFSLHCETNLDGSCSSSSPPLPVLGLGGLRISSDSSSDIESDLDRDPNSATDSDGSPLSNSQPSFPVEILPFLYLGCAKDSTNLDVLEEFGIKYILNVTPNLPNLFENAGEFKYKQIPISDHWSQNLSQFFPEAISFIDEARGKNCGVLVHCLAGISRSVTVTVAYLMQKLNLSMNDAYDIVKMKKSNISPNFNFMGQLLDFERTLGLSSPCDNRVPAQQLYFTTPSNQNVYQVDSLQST

As usually defined, the inhibition is the relative decrease from the control value, in per cent. With `CCN1CC=C2C(C#N)=C(N)C(C#N)(C#N)[C@H](c3cccc(OC)c3OC)[C@H]2C1`, the cell count in assay [1] turned out to be 560. The inhibition is -11.4% (inactive) in [1], 26.9% (inactive) in assay [2], -3.95% (inactive) in [4] and -15.5% (inactive) in assay [9]. Further, the nuclei count in [2] stood at 113%. Further, the z-score is 1.15 in assay [3] (setting [10]), 1.25 in assay [3] (setting [11]) and -1.6 in [3] (setting [12]). Besides, in [5], the fluorescence slope was -0.449 (inactive). In addition, the NADPH fluorescence slope in [6] is -6e-06 (inactive). In addition, in [7], the slope was -4.3e-17 (inactive). The outcome in [8] was inactive.

With `Cc1ccc2[nH]c(CCN(C)C)c(CC#N)c2c1`, the cell count in [1] was determined as 564. In addition, the inhibition in [1] was 4.9% (inactive); in assay [2] it was -74.2% (inactive); in [4], 18.6% (inactive); in assay [9], 10.4% (inactive). In assay [2], this compound yielded a nuclei count of 206%. For the same compound, the z-score in assay [3] (setting [10]) was -1.01; in assay [3] (setting [11]), -0.567; in assay [3] (setting [12]), 1.52. For the same compound, the fluorescence slope in assay [5] is -0.364 (inactive). Besides, the NADPH fluorescence slope in assay [6] is -2.8e-05 (inactive). The slope in assay [7] is 0.0055 (inactive). Further, the compound was called inactive in assay [8].

With `COc1cccc(/C(O)=C2\C(=O)C(=O)N(c3ccccn3)C2c2ccccc2OC)c1` (stereo not drawn), in [1], the cell count stood at 512. Further, the inhibition is -5.9% (inactive) in assay [1], -90.1% (inactive) in assay [2], 12.3% (inactive) in assay [4] and -14.1% (inactive) in [9]. Besides, the nuclei count in [2] was 126%. The z-score in [3] (setting [10]) was 1.61; in assay [3] (setting [11]) it was 0.206; in assay [3] (setting [12]), -0.573. The fluorescence slope in [5] is -0.54 (inactive). For the same compound, the NADPH fluorescence slope in [6] was -2.1e-05 (inactive). Also, in assay [7], the slope was 0.00547 (inactive). In assay [8], the result was inactive.

For `N#Cc1c(N)sc(=S)c2c1CCCCC2`, in assay [1], the cell count is 560. Further, the inhibition in assay [1] is -3.2% (inactive); in assay [2], -130% (inactive); in assay [4] it was -0.608% (inactive); in assay [9], 6.84% (inactive). In [2], this compound had a nuclei count of 180%. The values for the z-score in [3] (setting [10]), in assay [3] (setting [11]) and in [3] (setting [12]) were -0.472, -0.421 and 0.0305, respectively. Moreover, in assay [5], the fluorescence slope was -0.339 (inactive). In addition, the NADPH fluorescence slope in [6] was 2.8e-06 (inactive). Moreover, the slope in assay [7] was 0.00229 (inactive). In addition, in [8], the outcome was inactive.

Consider `O=C1OC2CCC1(c1ccccc1)C2` (stereo not drawn), for which the cell count in [1] worked out at 573. Also, the inhibition in assay [1] is -7% (inactive); in assay [2], 40.2% (inactive); in assay [4], -5.89% (inactive); in [9] it was -4.76% (inactive). The compound also gave a nuclei count in [2] of 137%. Further, the z-score in assay [3] (setting [10]) was -1.09; in [3] (setting [11]) it was 0.357; in assay [3] (setting [12]), 0.719. In addition, the fluorescence slope in assay [5] was -0.524 (inactive). For the same compound, the NADPH fluorescence slope in assay [6] is -7.2e-05 (inactive). Further, the slope in [7] is 0.00472 (inactive). The call in [8] was inactive.

On to `N#Cc1c(NC(=O)CCC(=O)O)sc2c1CCCC2`, for which the cell count in assay [1] worked out at 715. Moreover, the inhibition in [1] was -11.6% (inactive); in assay [2], -10.3% (inactive); in assay [4] it was -7.28% (inactive); in assay [9], -7.91% (inactive). The nuclei count in assay [2] turned out to be 186%. Further, the z-score in assay [3] (setting [10]) was -1.16; in [3] (setting [11]), 1.41; in assay [3] (setting [12]), -1.22. Also, the fluorescence slope in assay [5] is -0.388 (inactive). In addition, the NADPH fluorescence slope in assay [6] is -5e-05 (inactive). Further, in [7], the slope was 0.00575 (inactive). Also, the compound was classed as inactive in assay [8].

In the case of `Cc1ccc(N2C(=O)CC(N(O)C3CC(=O)N(c4ccc(C)cc4)C3=O)C2=O)cc1` (stereo not drawn), the cell count in [1] turned out to be 364. For the same compound, the inhibition in assay [1] was 0% (inactive); in assay [2], 28.2% (inactive); in assay [4], -0.584% (inactive); in assay [9] it was 54.9% (active). This compound yielded a nuclei count in [2] of 126%. The z-score was 0.996 in [3] (setting [10]), 0.402 in [3] (setting [11]) and 0.988 in assay [3] (setting [12]). Also, the fluorescence slope in assay [5] is -0.427 (inactive). For the same compound, the NADPH fluorescence slope in assay [6] is -0.000136 (inactive). Besides, the slope in assay [7] is 0.0056 (inactive). Besides, the outcome in assay [8] was inactive.

Turning to `ONC(=Nc1ccccc1)C(=Nc1ccccc1)NO`, in [1], the cell count is 348. In addition, the inhibition in assay [1] is -0.3% (inactive); in assay [2] it was -28.3% (inactive); in assay [4] it was 17% (inactive); in assay [9], 25.5% (inactive). For the same compound, the nuclei count in [2] was 100%. Moreover, the z-score in [3] (setting [10]) is 1.37; in assay [3] (setting [11]) it was 1.46; in assay [3] (setting [12]) it was 0.663. Also, the fluorescence slope in assay [5] was -0.542 (inactive). For the same compound, the NADPH fluorescence slope in assay [6] was -6e-05 (inactive). Further, in assay [7], the slope is 0.00535 (inactive). The result in [8] was inactive.

On to `Cc1nnc(C)n1/N=C/c1cc(Br)cc(Br)c1O`, for which, in assay [1], the cell count was found to be 354. Besides, the inhibition was 3.7% (inactive) in [1], -46.9% (inactive) in [2], 1.6e-07% (inactive) in [4] and 4.5% (inactive) in [9]. Besides, the nuclei count in [2] was determined as 156%. Besides, the values for the z-score in [3] (setting [10]), in assay [3] (setting [11]) and in assay [3] (setting [12]) were 0.57, 0.148 and -0.137, respectively. The fluorescence slope in assay [5] is -0.368 (inactive). Besides, in assay [6], the NADPH fluorescence slope is -0.000109 (inactive). Also, in assay [7], the slope was 0.00748 (inactive). In addition, the call in assay [8] was inactive.

In the case of `Clc1ccc(-c2nnc3sc(Cc4cccs4)nn23)c(Cl)c1`, the cell count in assay [1] worked out at 664. In addition, the inhibition in assay [1] is 0.3% (inactive); in [2], -136% (inactive); in assay [4], -9.66% (inactive); in assay [9], 37.7% (inactive). Further, the nuclei count in assay [2] stood at 169%. Also, the results for the z-score in assay [3] (setting [10]), in assay [3] (setting [11]) and in assay [3] (setting [12]) were 0.203, 0.587 and -0.53, respectively. The fluorescence slope in assay [5] is -0.43 (inactive). Moreover, the NADPH fluorescence slope in assay [6] is -0.00015 (inactive). Moreover, the slope in assay [7] was 0.00477 (inactive). The compound was called inactive in assay [8].

Consider `CN(C)c1nc2n(c(=S)n1)CCS2`, for which the cell count in [1] was found to be 604. The inhibition in assay [1] was -3.2% (inactive); in assay [2], -204% (inactive); in [4], 16.1% (inactive); in [9], -16.2% (inactive). Further, the nuclei count in assay [2] was 109%. The z-score was -0.355 in [3] (setting [10]), -0.0746 in assay [3] (setting [11]) and 0.173 in assay [3] (setting [12]). Moreover, in [5], the fluorescence slope was -0.409 (inactive). For the same compound, the NADPH fluorescence slope in assay [6] was -2e-05 (inactive). The slope in assay [7] was 0.00562 (inactive). In assay [8], the compound was classed as inactive.
